The values below come from ChEMBL document CHEMBL4130356, “Design, synthesis and 2D QSAR study of novel pyridine and quinolone hydrazone derivatives as potential antimicrobial and antitubercular agents” (Eur J Med Chem, 2017).

In brackets after ≈: the same amount, converted by molar mass. Activity calls are given as the source filed them. No cut-off for these calls is given here.

Series [1] relates to Aspergillus fumigatus. Kind of series: Antimicrobial activity against Aspergillus fumigatus RCMB 02568 after 48 hrs by serial dilution method. Type of series: functional. The conditions noted are these: RCMB 02568, 48 h. Summed up: (§1)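 Serial twofold dilution in microtiter plates starting from a 100 mmol stock in DMSO; final concentrations 125 down to 0.12 […]. Incubated at 28°C and read on a microplate reader after 48 h. Amphotericin B was the reference. Run in triplicate, with the average taken. MIC was the lowest concentration inhibiting growth.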

In series [2] the test system is Aspergillus fumigatus. Kind of series: Antimicrobial activity against Aspergillus fumigatus RCMB 02568 assessed as diameter of zone inhibition at 100 ug/ml after 48 hrs by agar well diffusion assay. As to conditions: for zone of inhibition at 100 µg/mL: RCMB 02568, 48 h, read-out: DIZ. Type of series: functional. The essentials: (§2)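 Agar well diffusion on malt agar plates seeded with the fungus, using 1 cm wells. Plates were held at 4°C for 1 h for diffusion, then incubated at 28°C. Inhibition zone diameters were measured at 48 h. Amphotericin B was the positive control. Run in triplicate, with the mean zone reported.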
In general terms: A growth-free zone around the sample is the usual read-out of agar diffusion tests.

For series [3], the system named is Candida albicans. Kind of series: Antimicrobial activity against Candida albicans RCMB 05036 assessed as diameter of zone inhibition at 100 ug/ml after 48 hrs by agar well diffusion assay. The conditions noted are these: for zone of inhibition at 100 µg/mL: RCMB 05036, 48 h, read-out: DIZ. The format is functional. Summed up: as §2
Series [4] deals with Streptococcus pneumoniae. Kind of series: Antimicrobial activity against Streptococcus pneumoniae RCMB 010010 assessed as diameter of zone inhibition at 100 ug/ml after 24 hrs by agar well diffusion assay. The format is functional. As to conditions: RCMB 010010, 24 h, read-out: DIZ. Summed up: (§3)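 Agar well diffusion on nutrient agar plates seeded with the bacterium, using 1 cm wells. Plates were held at 4°C for 1 h for diffusion, then incubated at 37°C. Inhibition zone diameters were measured at 24 h. Ciprofloxacin was the positive control. Run in triplicate, with the mean zone reported.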

In series [5] the test system is Staphylococcus aureus. Kind of series: Antimicrobial activity against Staphylococcus aureus RCMB 010028 assessed as diameter of zone inhibition at 100 ug/ml after 24 hrs by agar well diffusion assay. Type of series: functional. As to conditions: RCMB 010028, 24 h, read-out: DIZ. The essentials:
as §3

In series [6] the test system is Escherichia coli. Kind of series: Antimicrobial activity against Escherichia coli RCMB 010052 assessed as diameter of zone inhibition at 100 ug/ml after 24 hrs by agar well diffusion assay. The conditions noted are these: for zone of inhibition at 100 µg/mL: RCMB 010052, 24 h, read-out: DIZ. The format is functional. The essentials:
as §3

The subject of series [7] is Candida albicans. Kind of series: Antimicrobial activity against Candida albicans RCMB 05036 after 48 hrs by serial dilution method. Type of series: functional. The conditions noted are these: RCMB 05036, 48 h. Summed up:
as §1

Series [8] deals with Streptococcus pneumoniae. Kind of series: Antimicrobial activity against Streptococcus pneumoniae RCMB 010010 after 24 hrs by serial dilution method. As to conditions: RCMB 010010, 24 h. The format is functional. Summed up: (§4)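 Serial twofold dilution in microtiter plates starting from a 100 mmol stock in DMSO; final concentrations 125 down to 0.12 […]. Incubated at 37°C and read on a microplate reader after 24 h. Ciprofloxacin was the reference. Run in triplicate, with the average taken. MIC was the lowest concentration inhibiting growth.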

For series [9], the system named is Staphylococcus aureus. Kind of series: Antimicrobial activity against Staphylococcus aureus RCMB 010028 after 24 hrs by serial dilution method. The format is functional. As to conditions: RCMB 010028, 24 h. The essentials:
as §4

Series [10] has as its system Escherichia coli. Kind of series: Antimicrobial activity against Escherichia coli RCMB 010052 after 24 hrs by serial dilution method. Type of series: functional. The conditions noted are these: RCMB 010052, 24 h. Summed up: as §4
Series [11] deals with Mycobacterium tuberculosis. Kind of series: Antimycobacterial activity against Mycobacterium tuberculosis RCMB 010126 clinical isolate after 7 days by MABA. The format is functional. The essentials: (§5)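 Inoculum from fresh LJ culture resuspended in 7H9-S broth with casitone, glycerol and OADC, adjusted to McFarland No. 1 and diluted 1:20. Serial two-fold compound dilutions in 7H9-S; isoniazid reference. Incubated 7 days at 37°C in air, then Alamar blue added and incubated overnight. Percent inhibition = 1 − (test well/growth-control mean) × 100; MIC = lowest concentration preventing blue-to-pink change.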
In general terms: The colour change of resazurin is a common sign of viable cells or microbes.

The subject of series [12] is Mycobacterium tuberculosis. Kind of series: Antimycobacterial activity against Mycobacterium tuberculosis RCMB 010126 clinical isolate assessed as inhibition zone after 7 days by MABA. The format is functional. The essentials:
as §5

For series [13], the system named is Pseudomonas aeruginosa. As to conditions: RCMB 010043, 100 ug/ml.
In series [14] the test system is Pseudomonas aeruginosa. As to conditions: RCMB 010043.
The subject of series [15] is WI-38. Kind of series: Cytotoxicity against human WI38 cells assessed as reduction in cell viability after 24 hrs by crystal violet staining-based colorimetric method. The conditions noted are these: WI-38, 24 h. The essentials:
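WI-38 cells were grown in DMEM with 10% FBS at 37°C and 5% CO2, then seeded at 1×10^4 cells/well. Serial twofold dilutions were added, three wells per concentration. Viability was read by crystal violet stain, solubilised in 30% acetic acid, at 490 nm. Run in triplicate. IC50 was estimated from dose-response plots.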

A short description of series [16]: Selectivity index, ratio of IC50 for human WI38 cells to MIC for Mycobacterium tuberculosis RCMB 010126 clinical isolate. As to conditions: read-out: Selectivity Index. Type of series: toxicity. The essentials:
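WI-38 human lung fibroblasts grown in DMEM with 10% FBS at 37°C and 5% CO2, seeded at 1×10^4 cells/well, and exposed to serial two-fold dilutions in triplicate. Viability read by crystal violet stain at 490 nm. IC50 taken from dose-response plots. Ratio uses this IC50 against the MABA MIC for M. tuberculosis.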

[17] abbreviates: Mycobacterium tuberculosis, RCMB 010126, 168 h.

For orientation: MIC means the lowest concentration that inhibits growth of the organism. As for `O=C(N/N=C/c1ccc(F)cc1)c1c[nH]c2ccc(Cl)cc2c1=O`, the MIC was determined as 15.6 µg/mL (≈ 45.5 µM) in [1]; 31.2 µg/mL (≈ 90.9 µM) in [7]; 15.6 µg/mL (≈ 45.5 µM) in [8]; 31.2 µg/mL (≈ 90.9 µM) in series [9]; 62.5 µg/mL (≈ 182 µM) in series [10]. The zone of inhibition at 100 µg/mL in [2] came to 11.3 mm; in series [3], 10.3 mm; in series [4] it was 12.4 mm; in series [5] it was 10.6 mm; in [6], 12.7 mm. Also, the MIC result in series [11] and in series [14] was “inactive” in each case. The “inhibition zone (IZ)” value in series [12] was “inactive”. For the same molecule, the DIZ result in [13] was “inactive”.
In the case of `Cc1ccc(/C=N/NC(=O)c2c[nH]c3cc(Cl)ccc3c2=O)cc1`, the MIC in series [1], in series [7], in series [8], in series [9] and in series [10] was 62.5 µg/mL (≈ 184 µM) each time. Also, the zone of inhibition at 100 µg/mL in series [2] worked out at 13.7 mm; in [3] it was 14.5 mm; in series [4] it was 13.9 mm; in series [5] it was 14.4 mm; in series [6], 15 mm. In addition, the MIC entry in [11] and in series [14] was “inactive” each time. The “inhibition zone (IZ)” value in [12] is “inactive”. For the same molecule, the DIZ entry in [13] is “inactive”.
With `COc1ccc(/C=N/NC(=O)c2c[nH]c3ccc(Cl)cc3c2=O)cc1OC`, the MIC in series [1] stood at 7.81 µg/mL (≈ 20.2 µM); in series [7] it was 15.6 µg/mL (≈ 40.5 µM); in series [8], 3.9 µg/mL (≈ 10.1 µM); in series [9], 15.6 µg/mL (≈ 40.5 µM); in series [10], 1.95 µg/mL (≈ 5.05 µM); in [11] (setting [17]) it was 25 µg/mL (≈ 64.7 µM). Also, the zone of inhibition at 100 µg/mL stood at 18.4 mm in series [2]; 16.9 mm in series [3]; 19.1 mm in series [4]; 17.2 mm in series [5]; 21.3 mm in series [6]. Besides, in series [12], the “inhibition zone (IZ)” value is 31.25 mm. In addition, in series [13], the DIZ result is “inactive”. For the same molecule, the MIC entry in series [14] was “inactive”.
The IC50 is the concentration that gives 50% inhibition. As to `Cc1ccc(/C=N/NC(=O)c2ccc(-c3cccc(Cl)c3)nc2C)cc1`, the “diameter of the inhibition zone (DIZ)” value in [2], in series [3] and in series [6] was “inactive” in each case. Besides, the zone of inhibition at 100 µg/mL in series [4] came out at 13.6 mm; in series [5], 12.6 mm. In series [11] (setting [17]), this molecule showed an MIC of 1.56 µg/mL (≈ 4.29 µM). Further, in series [12], the “inhibition zone (IZ)” value came to 61.24 mm. Also, the IC50 in [15] worked out at 500 µg/mL (≈ 1370 µM). In series [16], the selectivity ratio came out at 321. The DIZ result in [13] was “inactive”.
Regarding `O=C(N/N=C/c1ccc(Cl)cc1)c1c[nH]c2ccc(Cl)cc2c1=O`, the MIC in series [1] was found to be 31.2 µg/mL (≈ 86.8 µM); in series [7] it was 62.5 µg/mL (≈ 174 µM); in series [8], 15.6 µg/mL (≈ 43.4 µM); in series [9], 31.2 µg/mL (≈ 86.8 µM); in series [10], 1.95 µg/mL (≈ 5.41 µM); in series [11] (setting [17]) it was 99.8 µg/mL (≈ 277 µM). In addition, the zone of inhibition at 100 µg/mL in series [2] is 16.3 mm; in series [3], 13.6 mm; in [4], 17.3 mm; in series [5], 15.3 mm; in [6], 20.6 mm. Moreover, in series [12], the “inhibition zone (IZ)” value was 17.8 mm. In series [13], the DIZ result is “inactive”. Further, the MIC result in series [14] was “inactive”.
